Compound activity (PubChem)
Sampled rows, rich in hits. Any-hit rate of the full collection: about 3.1%.
Apaf1 inhib: inhibitors of human Apaf-1 apoptosome, primary screen, biochemical, DEVD-Rh110 fluorescence, uHTS; Apoptotic protease-activating factor 1 (Homo sapiens), O14727; reconstituted apoptosome caspase-3 activity; inhibition, % at 20 µM; actives 0.71% (n = 330,000); active = inhibition of at least 40% at 20 µM;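 also: plate controls were DMSO wells for no effect and DEVD-CHO caspase inhibitor wells for full effect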
Target sequence (O14727 whole entry, looked up): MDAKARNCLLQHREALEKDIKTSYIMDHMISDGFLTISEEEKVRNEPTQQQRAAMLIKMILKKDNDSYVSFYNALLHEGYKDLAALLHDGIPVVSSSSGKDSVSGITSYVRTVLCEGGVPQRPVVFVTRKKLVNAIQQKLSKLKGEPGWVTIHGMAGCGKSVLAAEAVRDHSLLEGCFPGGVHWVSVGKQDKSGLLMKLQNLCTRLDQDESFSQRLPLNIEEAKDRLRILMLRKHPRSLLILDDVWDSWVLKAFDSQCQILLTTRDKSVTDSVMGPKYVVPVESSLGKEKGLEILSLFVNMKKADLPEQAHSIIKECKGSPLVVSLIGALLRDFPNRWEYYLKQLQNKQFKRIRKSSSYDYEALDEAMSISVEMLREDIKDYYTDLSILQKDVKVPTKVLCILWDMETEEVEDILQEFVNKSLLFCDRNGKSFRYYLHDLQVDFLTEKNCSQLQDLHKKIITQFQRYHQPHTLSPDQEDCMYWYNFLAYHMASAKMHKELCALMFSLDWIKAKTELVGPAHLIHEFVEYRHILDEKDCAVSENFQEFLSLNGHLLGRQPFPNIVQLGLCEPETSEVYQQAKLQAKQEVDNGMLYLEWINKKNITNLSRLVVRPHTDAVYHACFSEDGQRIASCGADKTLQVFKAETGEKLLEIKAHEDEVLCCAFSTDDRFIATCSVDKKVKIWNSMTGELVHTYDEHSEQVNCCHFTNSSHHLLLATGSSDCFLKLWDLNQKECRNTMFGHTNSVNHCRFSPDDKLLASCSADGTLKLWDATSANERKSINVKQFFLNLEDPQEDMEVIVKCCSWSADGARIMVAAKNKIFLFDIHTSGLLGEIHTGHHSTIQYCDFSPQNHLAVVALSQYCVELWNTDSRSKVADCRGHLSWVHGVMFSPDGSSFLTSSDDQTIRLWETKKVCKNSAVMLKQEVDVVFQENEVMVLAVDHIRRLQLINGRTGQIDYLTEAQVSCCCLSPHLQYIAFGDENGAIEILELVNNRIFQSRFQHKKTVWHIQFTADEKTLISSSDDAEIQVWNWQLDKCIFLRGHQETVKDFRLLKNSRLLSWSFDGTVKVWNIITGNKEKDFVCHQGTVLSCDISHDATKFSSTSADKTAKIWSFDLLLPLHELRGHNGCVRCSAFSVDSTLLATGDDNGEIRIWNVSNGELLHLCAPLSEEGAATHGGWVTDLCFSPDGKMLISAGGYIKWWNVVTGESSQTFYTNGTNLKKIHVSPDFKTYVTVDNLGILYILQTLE
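Assay system – apoptosome proteins · Medium – Hepes buffer, pH 7.5 · Also added – cytochrome c with DEVD-Rh110 · Timing – 30 min compound preincubation, 50 min activation, room temperature · Detection – Rh110 fluorescence, excitation 480 nm, emission 540 nm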
pPAFAH inh: pPAFAH enzyme inhibitors, primary screen, biochemical, fluorescence polarization, human | Platelet-activating factor acetylhydrolase (Homo sapiens), Q13093 | recombinant pPAFAH, FP-rhodamine probe fluorescence polarization | inhibition, % at 3.39 µM | actives 1.5% (n = 330,000) | AID 463082, 2010;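 active = inhibition above the mean inhibition across the screen plus 3 SD, cut at about 25% in these data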;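 also: inhibitors block binding of the rhodamine activity-based probe so polarization drops; 0% = enzyme with DMSO and 100% = wells lacking pPAFAH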
PAFAH1B3 FP inh: PAFAH1B3 enzyme inhibitors, primary screen, biochemical, fluorescence polarization, human; Platelet-activating factor acetylhydrolase IB subunit alpha1 (Homo sapiens), Q15102; recombinant PAFAH1B3, FP-rhodamine probe; inhibition, % at 3.39 µM; actives 0.28% (n = 340,000); AID 492972, 2010;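 active = inhibition above the screen-wide average of all tested compounds plus 3 SD, cut at about 25% in these data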;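 also: 0% = enzyme with DMSO only and 100% = wells lacking PAFAH1B3 protein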
PAFAH1B2 FP inh: PAFAH1B2 enzyme inhibitors, primary screen, biochemical, fluorescence polarization, human; inhibition, % at 3.39 µM; actives 1.2% (n = 340,000); recombinant PAFAH1B2, FP-rhodamine activity probe; AID 492953, 2010; Platelet-activating factor acetylhydrolase IB subunit alpha2 (Homo sapiens), P68402;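 active = inhibition above the mean of all tested compounds plus 3 SD, cut at about 24% in these data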;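 also: 0% = enzyme with DMSO and 100% = wells lacking PAFAH1B2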
PAFAH2 FP inh: PAFAH2 enzyme inhibitors, primary screen, biochemical, fluorescence polarization, human | recombinant PAFAH2, FP-rhodamine activity probe | inhibition, % at 3.39 µM | actives 0.99% (n = 340,000) | AID 492956, 2010;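 active = inhibition above the mean over all tested compounds plus 3 SD, cut at about 30% in these data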;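 also: inhibitors block probe labeling of enzyme so polarization drops; 0% = enzyme with DMSO and 100% = wells lacking PAFAH2 protein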
pPAFAH FP conf: pPAFAH (PLA2G7) enzyme inhibitors, confirmation, biochemical, fluorescence polarization, human; recombinant pPAFAH, FP-Rh probe fluorescence polarization; inhibition, % at 3.39 µM; actives 72% (n = 2,300); shares compounds with pPAFAH inh; AID 463230, 2010;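 active = mean inhibition of the triplicate above the hit cutoff set for the earlier primary screen, cut at about 25% in these data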;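 also: 0% = enzyme with DMSO and 100% = wells lacking pPAFAH enzyme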
Numbers without * were called inactive.

What do the screens show for `CNc1ccccc(-c2ccc3cc4c(cc3n2)OCO4)c1=O`?
Apaf1 inhib: 19.3; pPAFAH inh: 83.9*; PAFAH1B3 FP inh: 2.4; PAFAH1B2 FP inh: -2.9; PAFAH2 FP inh: 4.2; pPAFAH FP conf: 0.4

What do the screens show for `Cc1cc(SCC(=O)c2ccc(O)c(O)c2)nc2ccccc12`?
Apaf1 inhib: -1.8; pPAFAH inh: 41.6*; PAFAH1B3 FP inh: 13.2; PAFAH1B2 FP inh: 2.4; PAFAH2 FP inh: 30.8*; pPAFAH FP conf: 94.5*

What do the screens show for `CCOc1ccc(C(=O)OCC(=O)N2CC(C)OC(C)C2)cc1OCC` (stereo not drawn)?
Apaf1 inhib: 3.1; pPAFAH inh: 3.0; PAFAH1B3 FP inh: 2.0; PAFAH1B2 FP inh: -3.1; PAFAH2 FP inh: 1.5

Results for Cc1ccc(C)c(S(=O)(=O)N2CCN(CC(=O)NC(C)c3ccccc3)CC2)c1 (stereo not drawn) ?
Apaf1 inhib: 7.6; pPAFAH inh: -8.2; PAFAH1B3 FP inh: 5.1; PAFAH1B2 FP inh: 3.0; PAFAH2 FP inh: -8.6

Results for COC(=O)CSc1cc(C(=O)c2nccn2C)c2ccccc2n1 ?
Apaf1 inhib: 2.1; pPAFAH inh: 42.8*; PAFAH1B3 FP inh: 4.7; PAFAH1B2 FP inh: -1.1; PAFAH2 FP inh: 0.3; pPAFAH FP conf: 21.9

How did O=C(c1cc(COc2ccc3c(c2)CCCC3)on1)N1CCCC1 do in these assays?
Apaf1 inhib: 4.3; pPAFAH inh: 6.3; PAFAH1B3 FP inh: 5.0; PAFAH1B2 FP inh: 8.0; PAFAH2 FP inh: -0.4

How did O=C(CCCN1C(=O)/C(=C/c2ccco2)SC1=S)Nc1ccccc1C(=O)O do in these assays?
Apaf1 inhib: -0.3; pPAFAH inh: 64.9*; PAFAH1B3 FP inh: 5.5; PAFAH1B2 FP inh: 14.8; PAFAH2 FP inh: 17.8; pPAFAH FP conf: 4.5

Results for O=C(COc1ccc2c3c(c(=O)oc2c1)CCCC3)NCc1ccccn1 ?
Apaf1 inhib: 1.5; pPAFAH inh: 1.1; PAFAH1B3 FP inh: 6.7; PAFAH1B2 FP inh: 1.2; PAFAH2 FP inh: 7.0

How did COC(=O)c1c(NC(=O)/C=C/C(=O)O)sc(C)c1-c1ccc(C)c(C)c1 do in these assays?
Apaf1 inhib: 12.3; pPAFAH inh: 43.7*; PAFAH1B3 FP inh: 9.3; PAFAH1B2 FP inh: 3.2; PAFAH2 FP inh: 10.2; pPAFAH FP conf: 28.0*

How did O=C(NCc1ccccc1)c1ccc2c(=O)[nH]c3c(C(=O)NCC4CCCO4)sc(=S)n3c2c1 (stereo not drawn) do in these assays?
Apaf1 inhib: 4.6; pPAFAH inh: 63.3*; PAFAH1B3 FP inh: 34.1*; PAFAH1B2 FP inh: 34.7*; PAFAH2 FP inh: 53.6*; pPAFAH FP conf: 81.3*

How did CCc1ccc(NC(=S)Nc2cc(C(=O)O)ccc2N2CC3CC(C2)c2cccc(=O)n2C3)cc1 (stereo not drawn) do in these assays?
Apaf1 inhib: 1.7; pPAFAH inh: 15.4; PAFAH1B3 FP inh: -2.5; PAFAH1B2 FP inh: 13.9; PAFAH2 FP inh: 9.0

Results for O=C(Nc1cc2c(cc1[N+](=O)[O-])OCCO2)c1cccnc1 ?
Apaf1 inhib: -5.7; pPAFAH inh: 4.3

What do the screens show for `COc1ccc(-c2cc3ccccc3oc2=O)cc1NC(=O)c1ccc(Br)o1`?
Apaf1 inhib: 12.7; pPAFAH inh: 5.2; PAFAH1B3 FP inh: -12.9; PAFAH1B2 FP inh: -10.5; PAFAH2 FP inh: -2.2

Results for CN1C(=O)NC(c2ccccc2[N+](=O)[O-])C2=C1CCCC2=O (stereo not drawn) ?
Apaf1 inhib: 21.5; pPAFAH inh: 72.0*; PAFAH1B3 FP inh: 58.2*; PAFAH1B2 FP inh: 49.2*; PAFAH2 FP inh: 67.0*; pPAFAH FP conf: 17.4

How did COc1ccccc1-n1c(SCC(=O)NC(C)(C)C)nc(O)cc1=O do in these assays?
Apaf1 inhib: -10.1; pPAFAH inh: 3.5; PAFAH1B3 FP inh: 6.8; PAFAH1B2 FP inh: -1.9; PAFAH2 FP inh: 0.8

How did COc1cc(OC)c(OC)cc1CN1CCN(Cc2ccco2)CC1 do in these assays?
Apaf1 inhib: -8.0; pPAFAH inh: 5.0; PAFAH1B3 FP inh: -1.3; PAFAH1B2 FP inh: 3.0; PAFAH2 FP inh: 1.2

What do the screens show for `Cc1cccc(N2CCN(C(=O)c3ccc4nc(N5CCCCC5)sc4c3)CC2)c1C`?
Apaf1 inhib: 8.9; pPAFAH inh: 40.2*; PAFAH1B3 FP inh: -2.7; PAFAH1B2 FP inh: -0.3; PAFAH2 FP inh: -1.7; pPAFAH FP conf: 9.3

Results for O=C(COC(=O)c1ccc(Br)o1)Nc1cccc(S(=O)(=O)N2CCCCC2)c1 ?
Apaf1 inhib: 4.6; pPAFAH inh: 10.0; PAFAH1B3 FP inh: 2.2; PAFAH1B2 FP inh: 4.5; PAFAH2 FP inh: 22.7

What do the screens show for `C=CCOc1ccc(C2C3=C(CCCC3=O)N(CC(=O)O)C3=C2C(=O)CCC3)cc1OCC`?
Apaf1 inhib: -12.5; pPAFAH inh: 4.6; PAFAH1B3 FP inh: 5.8; PAFAH1B2 FP inh: 2.5; PAFAH2 FP inh: 1.6

How did Cc1ccc(C(=O)Nc2nnc(CC(=O)N/N=C/c3ccc(O)c(O)c3)s2)cc1 do in these assays?
Apaf1 inhib: 14.8; pPAFAH inh: 50.8*; PAFAH1B3 FP inh: 18.6; PAFAH1B2 FP inh: 14.3; PAFAH2 FP inh: 27.8; pPAFAH FP conf: 87.0*

What do the screens show for `O=C1C(=Cc2ccc(Br)o2)C(=O)c2ccccc21`?
pPAFAH inh: 49.9*; PAFAH1B3 FP inh: 17.7; PAFAH1B2 FP inh: 9.1; PAFAH2 FP inh: 70.5*; pPAFAH FP conf: 66.2*

Results for CC(C)(CNC(=O)c1cccs1)N1CCOCC1 ?
Apaf1 inhib: -0.2; pPAFAH inh: 3.9; PAFAH1B3 FP inh: 7.0; PAFAH1B2 FP inh: 2.1; PAFAH2 FP inh: -0.7

How did OCC(O)/C=N/Nc1nc(Nc2ccccc2)nc(Nc2ccccc2)n1 (stereo not drawn) do in these assays?
Apaf1 inhib: 8.7; pPAFAH inh: 38.6*; PAFAH1B3 FP inh: -0.5; PAFAH1B2 FP inh: -4.0; PAFAH2 FP inh: 1.1; pPAFAH FP conf: 20.0

What do the screens show for `COc1cccc(NC(=O)Nc2nc(-c3ccc(OC)c(OC)c3)cs2)c1`?
Apaf1 inhib: 7.6; pPAFAH inh: 35.7*; PAFAH1B3 FP inh: 21.1; PAFAH1B2 FP inh: 15.1; PAFAH2 FP inh: 1.9; pPAFAH FP conf: 13.7
